Experimental data taken from ChEMBL document CHEMBL4330087, “Synthesis, antimicrobial activity, attenuation of aminoglycoside resistance in MRSA, and ribosomal A-site binding of pyrene-neomycin conjugates” (Eur J Med Chem, 2019).
Calls of active or inactive are those of the source. No cut-off for these calls is given here.

How the values were obtained:
[1] = Inhibition of AAC(2')-1c (unknown origin)
Ribosomal RNA A-site [2] = assay: Displacement of F-NEO from human cytosolic rRNA-A site after 10 to 20 mins by fluorescence assay relative to NEO; type: nucleic-acid assay; parameters: concentration or dose not given beside the values
Outline: (§1)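 100 nM F-NEO:A-site complex in 10 mM HEPES, 50 mM NaCl, 0.04 mM EDTA, pH 7.0, mixed with ligand and incubated 10-20 min at room temperature. Fluorescence read at ex 485/em 525 nm, in duplicate. Percent binding was computed from the intensities of ligand-treated complex, complex without ligand, and complex with neomycin.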

Staphylococcus aureus [3] = assay: Antibacterial activity against methicillin-resistant Staphylococcus aureus M0602 at 6.25 uM after 15 to 20 hrs by CLSI protocol based microdilution assay relative to control; type: functional
Outline: (§2)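 Exponential-phase cultures were exposed to 6.25 μM compound in duplicate with neomycin as reference, at 37 °C in a humidified incubator for 15-20 h. Broth and culture controls received sterile water with 1% DMSO. Percent growth inhibition was calculated against the growth and background controls.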

Staphylococcus aureus [4] = assay: Antibacterial activity against NEO-sensitive Staphylococcus aureus harboring NorA mutant at 6.25 uM after 15 to 20 hrs by CLSI protocol based microdilution assay relative to control; type: functional
Outline: as §2

Pseudomonas aeruginosa = assay: Antibacterial activity against NEO-resistant Pseudomonas aeruginosa 27853 at 6.25 uM after 15 to 20 hrs by CLSI protocol based microdilution assay relative to control; type: functional
Outline: as §2

[5] = Inhibition of APH(3')-1a (unknown origin)
Ribosomal RNA A-site [6] = assay: Displacement of F-NEO from human mitochondrial rRNA-A site after 10 to 20 mins by fluorescence assay relative to NEO; type: nucleic-acid assay; parameters: concentration or dose not given beside the values
Outline: as §1

[7] = test system: Staphylococcus epidermidis; assay: Antibacterial activity against NEO-sensitive Staphylococcus epidermidis 12384 at 6.25 uM after 15 to 20 hrs by CLSI protocol based microdilution assay relative to control; type: functional
Outline: (§3)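 Single-concentration screen at 6.25 μM against exponential-phase cultures, in duplicate, with NEO as reference. Enterococcus was grown in BHI broth, M. smegmatis in TS broth with 0.05% Tween 80, and all other strains in TS broth. The 1% DMSO water vehicle was added to broth (background) and culture (growth control). Incubation was 37 °C, humidified, 15-20 h. Result is percent growth inhibition.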

[8] = Inhibition of Eis (unknown origin)
Listeria monocytogenes = assay: Antibacterial activity against NEO-sensitive Listeria monocytogenes ATCC 19115 at 6.25 uM after 15 to 20 hrs by CLSI protocol based microdilution assay relative to control; type: functional
Outline: as §3

[9] = Inhibition of AAC(6')-1e (unknown origin)
Klebsiella oxytoca = assay: Antibacterial activity against NEO-sensitive Klebsiella oxytoca HM-625 at 6.25 uM after 15 to 20 hrs by CLSI protocol based microdilution assay relative to control; type: functional
Outline: as §3

Ribosomal RNA A-site [10] = assay: Displacement of F-NEO from Escherichia coli rRNA-A site after 10 to 20 mins by fluorescence assay relative to NEO; type: nucleic-acid assay; parameters: concentration or dose not given beside the values
Outline: as §1

Ribosomal RNA A-site [11] = assay: Displacement of F-NEO from human cytosolic rRNA-A site after 10 to 20 mins by fluorescence assay; type: nucleic-acid assay
Outline: (§4)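 A 100 nM F-NEO:A-site RNA complex in 10 mM HEPES, 50 mM NaCl, 0.04 mM EDTA, pH 7.0 was titrated with 2-fold dilutions of ligand from 20 to 0.009 μM, or from 60 or 40 μM for weaker ligands. Incubated 10-20 min at room temperature, fluorescence read at ex 485/em 525 nm. IC50 from dose-response curve fit.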

Bacillus anthracis = assay: Antibacterial activity against NEO-sensitive Bacillus anthracis BA852 at 6.25 uM after 15 to 20 hrs by CLSI protocol based microdilution assay relative to control; type: functional
Outline: as §2

Klebsiella pneumoniae = assay: Antibacterial activity against Klebsiella pneumoniae NR-151410 at 6.25 uM after 15 to 20 hrs by CLSI protocol based microdilution assay relative to control; type: functional
Outline: as §3

Staphylococcus aureus [12] = assay: Antibacterial activity against NEO-sensitive Staphylococcus aureus 25923 at 6.25 uM after 15 to 20 hrs by CLSI protocol based microdilution assay relative to control; type: functional
Outline: as §3

[13] = Displacement of F-NEO from human mitochondrial rRNA-A site C1410U mutant after 10 to 20 mins by fluorescence assay
Outline: as §4

Acinetobacter baumannii = assay: Antibacterial activity against NEO-sensitive Acinetobacter baumannii ATCC 19606 at 6.25 uM after 15 to 20 hrs by CLSI protocol based microdilution assay relative to control; type: functional, ATCC 19606 = CIP 70.34 = JCM 6841
Outline: as §3

Enterococcus faecium = assay: Antibacterial activity against NEO-intermediate sensitive Enterococcus faecium BM4105-RF at 6.25 uM after 15 to 20 hrs by CLSI protocol based microdilution assay relative to control; type: functional
Outline: as §3

Staphylococcus aureus [14] = assay: Antibacterial activity against methicillin-resistant Staphylococcus aureus SU-5 at 6.25 uM after 15 to 20 hrs by CLSI protocol based microdilution assay relative to control; type: functional
Outline: as §2

Enterococcus faecalis = assay: Antibacterial activity against NEO-intermediate sensitive Enterococcus faecalis ATCC 29212 at 6.25 uM after 15 to 20 hrs by CLSI protocol based microdilution assay relative to control; type: functional
Outline: as §3

Ribosomal RNA A-site [15] = assay: Displacement of F-NEO from Escherichia coli rRNA-A site after 10 to 20 mins by fluorescence assay; type: nucleic-acid assay
Outline: as §4

Staphylococcus aureus [16] = assay: Antibacterial activity against methicillin-resistant Staphylococcus aureus A960649 at 6.25 uM after 15 to 20 hrs by CLSI protocol based microdilution assay relative to control; type: functional
Outline: as §2

Escherichia coli [17] = assay: Antibacterial activity against NEO-sensitive Escherichia coli harboring TolC mutant at 6.25 uM after 15 to 20 hrs by CLSI protocol based microdilution assay relative to control; type: functional
Outline: as §2

Ribosomal RNA A-site [18] = assay: Displacement of F-NEO from human mitochondrial rRNA-A site after 10 to 20 mins by fluorescence assay; type: nucleic-acid assay
Outline: as §4

[19] = Inhibition of AAC(3)-4 (unknown origin)
[20] = Inhibition of APH(2\")-1a (unknown origin)
Staphylococcus aureus [21] = assay: Antibacterial activity against methicillin-resistant Staphylococcus aureus 33591 at 6.25 uM after 15 to 20 hrs by CLSI protocol based microdilution assay relative to control; type: functional
Outline: as §2

Escherichia coli [22] = assay: Antibacterial activity against NEO-sensitive Escherichia coli ATCC 25922 at 6.25 uM after 15 to 20 hrs by CLSI protocol based microdilution assay relative to control; type: functional
Outline: as §3

Homo sapiens [23] = species: Homo sapiens; assay: Displacement of F-NEO from human mitochondrial rRNA-A site C1410U mutant after 10 to 20 mins by fluorescence assay relative to NEO; parameters: concentration or dose not given beside the values
Outline: as §1

Homo sapiens [24] = species: Homo sapiens; assay: Displacement of F-NEO from human mitochondrial rRNA-A site A1490G mutant after 10 to 20 mins by fluorescence assay relative to NEO
Outline: as §1

[25] = Antibacterial activity against NEO-sensitive Enterobacter cloacae 13047 at 6.25 uM after 15 to 20 hrs by CLSI protocol based microdilution assay relative to control; type: functional, Enterobacter cloacae subsp. cloacae, ATCC 13047
Outline: as §3

Row | Compound | inhibition [1] | inhibition (Ribosomal RNA A-site [2]) | Activity (Staphylococcus aureus [3]) | Activity (Staphylococcus aureus [4]) | Activity (Pseudomonas aeruginosa) | inhibition [5] | inhibition (Ribosomal RNA A-site [6]) | Activity [7] | inhibition [8] | Activity (Listeria monocytogenes) | inhibition [9] | Activity (Klebsiella oxytoca) | inhibition (Ribosomal RNA A-site [10]) | IC50 (Ribosomal RNA A-site [11]) | Activity (Bacillus anthracis) | Activity (Klebsiella pneumoniae) | Activity (Staphylococcus aureus [12]) | IC50 [13] | Activity (Acinetobacter baumannii) | Activity (Enterococcus faecium) | further results
1 | NC[C@@H]1O[C@H](O[C@H]2[C@@H](O)[C@H](O[C@@H]3[C@@H](O)[C@H](N)C[C@H](N)[C@H]3O[C@H]3O[C@H](CN)[C@@H](O)[C@H](O)[C@H]3N)O[C@@H]2CSCCNC(=O)Cc2ccc3ccc4cccc5ccc2c3c45)[C@H](N)[C@@H](O)[C@@H]1O | Active | 114% | 32% | 60% | 0% | Active | 102% | 81% | Active | 52% | Active | 16% | 101% | 97 nM | 100% | 23% | 48% | 70 nM | 6% | 15% | Activity (Staphylococcus aureus [14]): 39%; Activity (Enterococcus faecalis): 20%; IC50 (Ribosomal RNA A-site [15]): 95 nM; Activity (Staphylococcus aureus [16]): 7%; Activity (Escherichia coli [17]): 100%; IC50 (Ribosomal RNA A-site [18]): 90 nM; inhibition [19]: Active; inhibition [20]: Active; Activity (Staphylococcus aureus [21]): 0%; Activity (Escherichia coli [22]): 0%; inhibition (Homo sapiens [23]): 103%; inhibition (Homo sapiens [24]): 102%; Activity [25]: 5%
2 | NC[C@@H]1O[C@H](O[C@H]2[C@@H](O)[C@H](O[C@@H]3[C@@H](O)[C@H](N)C[C@H](N)[C@H]3O[C@H]3O[C@H](CN)[C@@H](O)[C@H](O)[C@H]3N)O[C@@H]2CNC(=O)CCCc2ccc3ccc4cccc5ccc2c3c45)[C@H](N)[C@@H](O)[C@@H]1O | Active | 99% | 19% | 43% | 11% | Active | 89% | 80% | Active | 22% | Active | 5% | 99% | 200 nM | 23% | 12% | 12% | 149 nM | 5% | 0% | Activity (Staphylococcus aureus [14]): 22%; Activity (Enterococcus faecalis): 0%; IC50 (Ribosomal RNA A-site [15]): 170 nM; Activity (Staphylococcus aureus [16]): 35%; Activity (Escherichia coli [17]): 54%; IC50 (Ribosomal RNA A-site [18]): 465 nM; inhibition [19]: Active; inhibition [20]: Active; Activity (Staphylococcus aureus [21]): 23%; Activity (Escherichia coli [22]): 8%; inhibition (Homo sapiens [23]): 103%; inhibition (Homo sapiens [24]): 88%; Activity [25]: 5%
